Measured values from publication PMC3961596 (Advances in Therapy, 2014).

Key:
SGLT1 = conditions: cited from earlier work
[1] = tested on: urinary glucose excretion; assay: MAD study: urinary glucose excretion; type: in vivo, human; conditions: for mean daily UGE (range): administration days 1–7
In short: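 Subjects took 5 or 10 mg/day or placebo orally for 7 days before breakfast. Urine was pooled over 24 h predose, over 2-h intervals to 16 h and 16–24 h on Days 1 and 7, and every 24 h on other days through Day 14. Glucose was measured on an automated analyzer; daily and 24-h cumulative UGE (g) were derived. Groups were compared with placebo by ANCOVA, with baseline glucose as covariate.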

[2] = 7-day multiple ascending dose; type: in vivo, human; conditions: for mean daily urinary luseogliflozin excretion rate (% of daily dose): Days 1–7, range; for mean urinary luseogliflozin excretion rate: Days 1–11 (96 h after the last administration); for AUC / AUC(0-inf): po
In short: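 In healthy Japanese men, 5 or 10 mg/day or placebo was given orally for 7 days with 200 mL water just before breakfast, with a standardized ~630 kcal meal on Days 1 and 7. Heparin plasma was sampled to 12 h after the first dose, predose on Days 2–7, and to 96 h after the last dose. Plasma and urine were assayed by HPLC–MS/MS, and parameters derived noncompartmentally (AUCinf Day 1, AUC0–24 Day 7); accumulation was assessed by comparing these.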

[3] = tested on: urinary glucose excretion; assay: SAD study: urinary glucose excretion; type: in vivo, human
In short: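 After a single oral fasting dose (1–25 mg) or placebo, urine was pooled over 24 h predose and over intervals from 0–2 to 24–48 h post-dose, extended to 96 h for 15 and 25 mg. Aliquots were kept at 4 °C, and glucose was measured on an automated analyzer. UGE (g) was computed per collection period and as 24-h cumulative.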

Single ascending dose = type: in vivo, human; conditions: for Cmax / Tmax / k el / Vd/F / half-life: human, plasma, po; for k el: λz
In short: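 Healthy Japanese men received a single oral dose (1–25 mg) or placebo with 200 mL water under fasting conditions. The 5 mg group was redosed preprandially 8 days later, followed by a standardized ~630 kcal meal. Plasma and urine were collected to 48 h (96 h at 15 and 25 mg) and assayed by HPLC–MS/MS (urine LLOQ 0.5 ng/mL). Analysis was noncompartmental: AUClast by trapezoidal rule, AUCinf extrapolated. Dose proportionality used a power model; food effect used preprandial/fasting geometric mean ratios with 90% CI (mixed model).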

[4] = tested on: healthy male Japanese subjects; assay: Assessment of safety in the SAD and MAD studies; type: in vivo, human
[5] = animal study; cited from earlier work
SGLT2 = conditions: read-out: 50% inhibitory concentration (IC50) for SGLT2; cited from earlier work
plasma glucose = assay: Plasma glucose concentrations in the SAD and MAD studies; type: in vivo, human; conditions: healthy subjects, vs placebo
[6] = SAD, 5 mg, N = 8, estimated value (90% CI)
[7] = both studies (SAD 1–25 mg, MAD 5 or 10 mg/day 7 days)

In the case of `CCOc1ccc(Cc2cc([C@@H]3S[C@H](CO)[C@@H](O)[C@H](O)[C@H]3O)c(OC)cc2C)cc1` [luseogliflozin, (1S)-1,5-anhydro-1-[5-(4-ethoxybenzyl)-2-methoxy-4-methylphenyl]-1-thio-D-glucitol], the “selectivity: SGLT2 IC50 lower than IC50 for SGLT1” value (SGLT1) is listed as 1,765 fold, the “mean daily UGE on Day 7” value ([1]; 5 mg) is listed as 58.0 g and the “mean daily UGE (range)” value ([1]; 5 mg) is listed as 57.2 to 65.5 g. For the same compound, the “mean daily UGE on Day 7” value ([1]; 10 mg) was 62.7 g, the “mean daily UGE (range)” value ([1]; 10 mg) was 62.7 to 76.9 g and the “mean daily UGE after the last administration” value ([1]; both 5 and 10 mg doses) was “about 60 g”. The “mean daily urinary luseogliflozin excretion rate (% of daily dose)” value ([2]; MAD, 5 mg) was 3.74–4.69%, the “mean urinary luseogliflozin excretion rate” value ([2]; MAD, 5 mg) was 4.58% and the CL/F ([2]; MAD, 5 mg/day oral before breakfast, Day 1, N = 8, mean ± SD) was 2.72 ± 0.648 L/h. The CL/F ([2]; MAD, 5 mg/day oral before breakfast, Day 7, N = 8, mean ± SD) was 2.61 ± 0.537 L/h, the “mean daily urinary luseogliflozin excretion rate (% of daily dose)” value ([2]; MAD, 10 mg) was 3.58–4.23% and the “mean urinary luseogliflozin excretion rate” value ([2]; MAD, 10 mg) was 4.12%. For the same compound, the CL/F ([2]; MAD, 10 mg/day oral before breakfast, Day 1, N = 8, mean ± SD) was 3.05 ± 0.628 L/h, the CL/F ([2]; MAD, 10 mg/day oral before breakfast, Day 7, N = 8, mean ± SD) was 3.00 ± 0.612 L/h and the accumulation potential ([2]; MAD, 7 days, AUCinf Day 1 vs AUCτ Day 7) was “No accumulation potential”. The “trough concentrations, steady state” value ([2]; MAD, value just before each administration) was “reached a steady state by Day 7”, the AUC ([2]; human, plasma, 5 mg/day) was 1.98 µg·h/mL and the AUC(0-inf) ([2]; human, plasma, 5 mg/day) was 1.93 µg·h/mL. It also gave an AUC ([2]; human, plasma, 10 mg/day) of 3.47 µg·h/mL, an AUC(0-inf) ([2]; human, plasma, 10 mg/day) of 3.43 µg·h/mL and a half-life ([2]; male, human, plasma, oral, mean T 1/2 after 7-day repeat administration (range), MAD, 5 and 10 mg/day, Day 7) of 9.14 to 10.7 h. The “increase in 24-h UGE between 1 and 5 mg” value [3] was 2.7 fold, the “increase in 24-h UGE from 5 to 25 mg” value [3] was 1.4 fold and the “maximum of mean UGE for 24 h” value [3] was “approximately 70 g”. For the same compound, the “mean UGE for 24 h after administration” value ([3]; 1 mg) was 18.9 g, the “mean UGE from 24 to 48 h after administration” value (from here on “mean UGE from 24 to 48 h”) ([3]; 1 mg) was 2.53 g and the “mean UGE for 24 h after administration” value ([3]; 3 mg) was 36.8 g. The “mean UGE from 24 to 48 h” value ([3]; 3 mg) was 12.5 g, the “mean UGE for 24 h after administration” value ([3]; 5 mg) was 50.2 g and the “mean UGE from 24 to 48 h” value ([3]; 5 mg) was 21.3 g. The “mean UGE for 24 h after administration” value ([3]; 9 mg) was 54.3 g, the “mean UGE from 24 to 48 h” value ([3]; 9 mg) was 37.5 g and the “mean UGE for 24 h after administration” value ([3]; 15 mg) was 60.7 g. The “mean UGE from 24 to 48 h” value ([3]; 15 mg) was 48.4 g, the “mean UGE for 24 h after administration” value ([3]; 25 mg) was 70.9 g and the “mean UGE from 24 to 48 h” value ([3]; 25 mg) was 62.7 g. The “effect of food on pharmacokinetics” value (Single ascending dose; SAD, 5 mg preprandial vs fasting) was “food had little effect on luseogliflozin pharmacokinetics”, the AUCinf ratio preprandial/fasting (Single ascending dose; [6]) was 105 (101–110) % and the AUClast ratio preprandial/fasting (Single ascending dose; [6]) was 105 (101–109) %. The “C max ratio preprandial/fasting” value (Single ascending dose; [6]) was 107 (89.9–127) %, the “mean plasma concentration as % of C max” value (Single ascending dose; SAD, by 48 h after administration) was 2–3% and the dose proportionality (Single ascending dose; SAD, dose range 1–25 mg) was “dose proportionality was observed”. The “mean urinary luseogliflozin excretion rate (% of each dose)” value (Single ascending dose; SAD, single administration, fasting, range over doses) was 3.36–4.40%, the CL/F (Single ascending dose; SAD, single oral 1 mg, fasting, N = 3, mean ± SD) was 3.02 ± 0.489 L/h and the CL/F (Single ascending dose; SAD, single oral 3 mg, fasting, N = 8, mean ± SD) was 3.16 ± 0.744 L/h. The CL/F (Single ascending dose; SAD, single oral 5 mg, fasting, N = 8, mean ± SD) was 2.80 ± 0.465 L/h, the CL/F (Single ascending dose; SAD, single oral 5 mg, preprandial, N = 8, mean ± SD) was 2.64 ± 0.362 L/h and the CL/F (Single ascending dose; SAD, single oral 9 mg, fasting, N = 8, mean ± SD) was 2.98 ± 0.326 L/h. For the same compound, the CL/F (Single ascending dose; SAD, single oral 15 mg, fasting, N = 8, mean ± SD) was 2.99 ± 0.483 L/h, the CL/F (Single ascending dose; SAD, single oral 25 mg, fasting, N = 8, mean ± SD) was 2.99 ± 0.436 L/h and the Cmax (Single ascending dose; 1 mg) was 0.0382 ± 0.00486 µg/mL. For the same compound, the Tmax (Single ascending dose; 1 mg) was 0.667 ± 0.289 h, the k el (Single ascending dose; 1 mg, SAD, single oral 1 mg, fasting, N = 3, mean ± SD) was 1.85e-05 s⁻¹ and the Cmax (Single ascending dose; 3 mg) was 0.116 ± 0.0246 µg/mL. It also gave a Tmax (Single ascending dose; 3 mg) of 0.75 ± 0.267 h, a k el (Single ascending dose; 3 mg, SAD, single oral 3 mg, fasting, N = 8, mean ± SD) of 2.11e-05 s⁻¹ and a Cmax (Single ascending dose; 5 mg) of 0.187 ± 0.0273 µg/mL. For the same compound, the Tmax (Single ascending dose; 5 mg) was 1.06 ± 0.496 h, the Vd/F (Single ascending dose; 5 mg) was 38.9 ± 4.97 L and the half-life (Single ascending dose; 5 mg) was 10.3 ± 1.02 h. For the same compound, the k el (Single ascending dose; 5 mg, SAD, single oral 5 mg, fasting, N = 8, mean ± SD) was 2.01e-05 s⁻¹, the Cmax (Single ascending dose; 9 mg) was 0.312 ± 0.0452 µg/mL and the Tmax (Single ascending dose; 9 mg) was 1.25 ± 0.598 h. It also gave a k el (Single ascending dose; 9 mg, SAD, single oral 9 mg, fasting, N = 8, mean ± SD) of 1.96e-05 s⁻¹, a Vd/F (Single ascending dose; 15 mg) of 60.5 ± 31 L and a half-life (Single ascending dose; 15 mg) of 13.8 ± 5.76 h. The k el (Single ascending dose; 15 mg, SAD, single oral 15 mg, fasting, N = 8, mean ± SD) was 1.57e-05 s⁻¹, the Vd/F (Single ascending dose; 25 mg) was 54.7 ± 13.7 L and the k el (Single ascending dose; 25 mg, SAD, single oral 25 mg, fasting, N = 8, mean ± SD) was 1.56e-05 s⁻¹. For the same compound, the Tmax (Single ascending dose; male) was 0.667 to 2.25 h, the half-life (Single ascending dose; male) was 9.23 to 13.8 h and the Vd/F (Single ascending dose; male, 1 mg) was 45.3 ± 6.88 L. The half-life (Single ascending dose; male, 1 mg) was 10.4 ± 0.552 h, the Vd/F (Single ascending dose; male, 3 mg) was 41.4 ± 7.17 L and the half-life (Single ascending dose; male, 3 mg) was 9.23 ± 0.95 h. For the same compound, the Cmax (Single ascending dose; male, 5 mg) was 0.205 ± 0.0535 µg/mL, the Tmax (Single ascending dose; male, 5 mg) was 0.75 ± 0.535 h and the Vd/F (Single ascending dose; male, 5 mg) was 38.7 ± 4.11 L. The half-life (Single ascending dose; male, 5 mg) was 9.72 ± 1.17 h, the Vd/F (Single ascending dose; male, 9 mg) was 42.4 ± 5.4 L and the Cmax (Single ascending dose; male, 15 mg) was 0.544 ± 0.143 µg/mL. For the same compound, the Cmax (Single ascending dose; male, 25 mg) was 0.721 ± 0.123 µg/mL, the “changes in renal function test values, blood and urine electrolytes, body weight, vital signs, electrocardiography” value ([4]; MAD) was “no clinically significant changes” and the “severity of AEs” value ([4]; MAD) was “mild and reversible”. For the same compound, the AE diarrhoea ([4]; MAD, 10 mg) was 1 subject, the “AE occult blood positive” value ([4]; MAD, 10 mg) was 1 subject and the “subjects with AEs” value ([4]; MAD, 16 subjects received luseogliflozin) was 2 subjects. The “Escherichia coli and Klebsiella oxytoca in urine” value ([4]; MAD, after drug administration) was “less than 10^3 colony forming units/mL”, the “changes in renal function test values, blood and urine electrolytes” value ([4]; SAD) was “no clinically significant changes” and the “severity of AEs” value ([4]; SAD) was “mild, reversible, and did not appear to be dose-related”. For the same compound, the “AE occult blood positive” value ([4]; SAD, 3 mg) was 2 subjects, the “AE beta 2 microglobulin urine increased” value ([4]; SAD, 9 mg) was 1 subject and the AE diarrhoea ([4]; SAD, 25 mg) was 1 subject. The AE urethritis ([4]; SAD, 25 mg) was 1 subject, the “subjects with AEs” value ([4]; SAD, 43 subjects received luseogliflozin) was 7 subjects and the hypoglycemia [4, 7] was “no cases of hypoglycemia”. The “serious AEs or AEs leading to discontinuation” value [4, 7] was “no serious AEs or AEs leading to discontinuation were observed”, the “concentration in the kidney vs plasma” value [5] was “higher concentration in the kidney than in the plasma” and the IC50 (SGLT2) was 2.26 nM. The “effect on fasting plasma glucose levels” value (plasma glucose) was “did not produce clinically significant decreases in fasting plasma glucose levels”.
